From ChEMBL document CHEMBL1132233, “6-Anilinouracil-based inhibitors of Bacillus subtilis DNA polymerase III: antipolymerase and antimicrobial structure-activity relationships based on substitution at uracil N3” (J Med Chem, 1999)
In brackets after ≈: the same amount, converted by molar mass.

Assays:
[1] = Compound was tested for inhibitory activity against DNA pol III of Bacillus subtilis
Outline: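 Homogeneous recombinant B. subtilis DNA pol III was assayed on activated calf thymus DNA. Apparent Ki was determined with a truncated assay lacking the competitor dGTP. Values are the average of three independent experiments.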

[2] = system: Bacillus subtilis; assay: Minimum inhibitory concentration against Bacillus subtilis; type: functional
Outline: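 Test organism was penicillin-sensitive B. subtilis strain BD54. A log-phase culture was diluted to 10^4 cells/mL in Luria broth. Inhibitors in DMSO were added at 0–100 µM, with final DMSO at 1%. Cultures were incubated 24 h at 37 °C and growth was scored by eye. MIC is the lowest concentration with no apparent growth, averaged over three independent experiments.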

[3] = target: DNA polymerase III (Bacillus subtilis); assay: Compound was tested for inhibitory activity against DNA polymerase III of Bacillus subtilis

Ki [1] [nM] | MIC [2] [µM] | Ki [3] [nM] | SMILES
590 | 3 (≈ 0.868 µg/mL) |  | CCc1cc(Nc2cc(=O)n(CCO)c(=O)[nH]2)ccc1C
 | 11 (≈ 3.14 µg/mL) | 310 | CCCn1c(=O)cc(Nc2ccc3c(c2)CCC3)[nH]c1=O
1000 | 30 (≈ 7.36 µg/mL) |  | CCc1cc(Nc2cc(O)nc(O)n2)ccc1C
 | 3 (≈ 0.898 µg/mL) | 90 | CCCCn1c(=O)cc(Nc2ccc3c(c2)CCC3)[nH]c1=O
310 | 3 (≈ 0.814 µg/mL) |  | CCn1c(=O)cc(Nc2ccc3c(c2)CCC3)[nH]c1=O
1340 | 5 (≈ 1.29 µg/mL) |  | Cn1c(=O)cc(Nc2ccc3c(c2)CCC3)[nH]c1=O
 | 1.5 (≈ 0.41 µg/mL) | 120 | CCc1cc(Nc2cc(=O)n(CC)c(=O)[nH]2)ccc1C
730 | 3 (≈ 0.91 µg/mL) |  | CCc1cc(Nc2cc(=O)n(CCCO)c(=O)[nH]2)ccc1C
210 | 1.5 (≈ 0.428 µg/mL) |  | C=CCn1c(=O)cc(Nc2ccc(C)c(CC)c2)[nH]c1=O
240 | > 100 |  | CCCCCCn1c(=O)cc(Nc2ccc3c(c2)CCC3)[nH]c1=O
380 | 3 (≈ 0.85 µg/mL) |  | C=CCn1c(=O)cc(Nc2ccc3c(c2)CCC3)[nH]c1=O
580 | 3 (≈ 0.91 µg/mL) |  | CCc1cc(Nc2cc(=O)n(CCOC)c(=O)[nH]2)ccc1C
1200 | 30 (≈ 7.3 µg/mL) |  | Oc1cc(Nc2ccc3c(c2)CCC3)nc(O)n1
1000 | 1.5 (≈ 0.476 µg/mL) |  | CCc1cc(Nc2cc(=O)n(CCCOC)c(=O)[nH]2)ccc1C
